Assay outcomes as filed in PubChem.
Autophagy HCS: modulators of autophagy | MEF GFP-LC3 puncta imaging; test concentration mostly 10 µM | calls only at 10 µM (by protocol) | 0.98% of 190,000 active | AID 463193;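 active = percentage of spot-positive cells more than 3 SD above its plate mean, without a fluorescence outlier flag or 80% toxicity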;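 note: spot-positive cell cutoff set from DMSO-treated cells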
TNF death inh: inhibitors of TNF-alpha induced necroptosis in Jurkat FADD-/- cells. Jurkat FADD-/- TNF necroptosis rescue, ATP luminescence, 24 h; 0 = TNF only, 100 = no-TNF cells. activation (protection from cell death), % at 10 µM. 0.068% of 220,000 active. AID 463075;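 active = activation, meaning protection from cell death, of at least 50% relative to plate controls; inactive = activation below 50%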;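 note: necroptosis triggered by 40 ng/mL TNF-alpha added together with compound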
Dynein transport: dynein cargo transport inhibition; 0.47% of 220,000 active; 3617.4 mouse cells, GR-EGFP nuclear translocation imaging; test concentration mostly 20 µM; stimulated with dexamethasone, 1 µM; hits give low values; AID 1381; z-score, hits read low;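 active = plate z-score of nuclear minus cytoplasmic receptor signal below a set negative limit, without overly bright fluorescence or cell loss, cut at about -3.5 in these data, passing the limit was not always enough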;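 note: z-score of nuclear minus cytoplasmic ring GR-EGFP intensity difference per well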
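medium = tetracycline-free induction medium containing charcoal-stripped FBS | probe or stimulus = dexamethasone, 1.0 µM final | timing = 48 h induction, then 1 h compound, then 30 min agonist, 37 °C | detection = automated 10x imaging of fixed Hoechst-stained cells | read-out basis = nuclear versus cytoplasmic GR-EGFP signal, averaged per well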
zVAD death inh: L929 zVAD cell death inhibition. L929 zVAD necroptosis rescue, ATP luminescence, 24 h; with zVAD 60 µM. viability rescue, % at 10 µM. 0.38% of 220,000 active. AID 1377;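 active = activation, scaled between plate controls, above about 75%, limit read from the data; inactive = activation under that limit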;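 note: 0% = zVAD with DMSO and 100% = DMSO alone without zVAD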
Hck Nef HTS: inhibitors of human Hck kinase activated by Nef; AID 463187; P08631; Recombinant Hck-YEEI plus Nef, Z-Lyte FRET kinase assay; inhibition, % at 20 µM; 0.68% of 220,000 active;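 active = Hck-Nef kinase inhibition above about 50%, limit read from the data; inactive = inhibition below that limit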;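 note: 0% = DMSO with Hck plus Nef and 100% = Hck alone without Nef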
Target sequence (P08631 whole entry, looked up): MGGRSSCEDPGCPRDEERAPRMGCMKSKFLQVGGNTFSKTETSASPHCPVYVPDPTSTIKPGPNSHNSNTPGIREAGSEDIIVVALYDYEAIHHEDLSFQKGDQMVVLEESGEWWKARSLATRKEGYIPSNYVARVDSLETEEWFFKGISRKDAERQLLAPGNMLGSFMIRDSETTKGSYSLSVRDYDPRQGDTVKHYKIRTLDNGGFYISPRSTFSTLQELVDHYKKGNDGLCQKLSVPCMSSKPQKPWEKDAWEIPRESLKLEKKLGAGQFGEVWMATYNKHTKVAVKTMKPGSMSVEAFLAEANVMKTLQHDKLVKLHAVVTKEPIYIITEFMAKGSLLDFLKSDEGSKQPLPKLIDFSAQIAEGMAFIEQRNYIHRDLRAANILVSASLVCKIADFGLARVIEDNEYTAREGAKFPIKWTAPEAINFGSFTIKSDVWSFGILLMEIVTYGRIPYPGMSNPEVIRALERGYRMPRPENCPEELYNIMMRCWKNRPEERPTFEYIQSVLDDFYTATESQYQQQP
MDM2 E3 inh: blocks human Mdm2 ubiquitin ligase activity. Q00987. cell-based MDM2 ubiquitination luciferase reporter, 2 h; 0 = plate control, 100 = twice control, blank-subtracted. signal enhancement, % at 5 µM. 0.11% of 210,000 active. AID 1230;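 active = signal enhancement of 30% or more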;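 note: luminescence tracks abundance of the self-degrading MDM2-luciferase fusion protein; higher signal means inhibition of MDM2 E3 ligase activity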
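Buffer or medium: Cells held in DMEM | Assay system: Stable mammalian line carrying autodegrading MDM2–luciferase fusion reporter | Quantity: 2000 cells/well | Times: 4 h settle plus 2 h compound, 37 °C | Doses: One concentration, 5 µM, with 0.2% DMSO | Technique: Luminescence with SteadyLite reagent, 15 min at room temperature | Benchmarks: Plate controls and plate blanks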
Hck-Nef confirm: Hck-Nef kinase inhibition, confirmation; shares compounds with Hck Nef HTS; Recombinant Hck-YEEI:Nef, Z-Lyte FRET kinase assay; calls only at 10 µM; 28% of 1,300 active; AID 463188;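 active = average inhibition of at least 50%, with Z-scores no higher than 3 in both the phospho-tyrosine peptide and fluorescence counterscreens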
The depositor's hits bear a star; i = inactive; / = not tested or not shown; + = active, no number. Hits are enriched below; roughly 2.4% of the tested compounds scored in any of these assays.

SMILES | Autophagy HCS | TNF death inh | Dynein transport | zVAD death inh | Hck Nef HTS | MDM2 E3 inh | others
NC(=O)c1c(NC(=O)C2CCCO2)sc2c1CCCC2 (configuration not stated) | i | 1 | 0.65 | 0 | 0 | 34*
CCC(=O)NC(=S)Nc1cccc(Cl)c1N1CCCC1 | i | 1 | 1 | -1 | -6 | /
CC(C)(C)NC(=O)CSc1nnc(C2CC2)n1Cc1ccccc1 | i | 0 | 0.39 | 3 | 2 | -5
Cc1ccc(-n2[nH]c(C)c(/C=N/c3ccccn3)c2=O)cc1 | i | -7 | -0.31 | 0 | 2 | -8
O=C(/C=C/c1ccc(O)cc1)c1ccccc1 | / | -23 | -1 | 0 | -14 | -16
N=c1c(C(=O)NCc2ccco2)cc2c(=O)n3ccccc3nc2n1CCc1ccccc1 | i | 1 | 0.43 | 1 | 1 | /
COCCNC(=O)CSc1nc2nn(-c3ccccc3)c(=O)c-2c2n1CCCCC2 | i | 0 | -0.0085 | -1 | 14 | -14
Cc1c(C(=O)Nc2ccc(Cl)cc2)c2ccccn2c1C(=O)c1ccc([N+](=O)[O-])cc1 | + | -1 | 0.61 | 0 | 20 | -6
O=C(N/N=C/c1ccc(O)cc1)Nc1cccc2nsnc12 | i | -3 | -0.55 | 1 | 53* | 2 | Hck-Nef confirm=i
CCC(=O)c1ccc(OCC(O)Cn2nnc3ccccc32)cc1 (configuration not stated) | i | 0 | -0.42 | 0 | -6 | -9
CCOc1cc(/C=C2\SC(=S)N(C(C(=O)O)c3ccccc3)C2=O)ccc1O (configuration not stated) | / | 0 | 0.32 | 1 | 63* | 1 | Hck-Nef confirm=i
Cc1ccccc1OCCNc1cc(N2CC(C)NC(C)C2)ccc1[N+](=O)[O-] (configuration not stated) | + | -8 | 0.26 | 10 | 35 | -7
COCCCNC(=O)Cn1c(=O)n(Cc2ccc(C(=O)NCCc3ccc(OC)c(OC)c3)cc2)c(=O)c2ccccc21 | i | -1 | 0.96 | 0 | 22 | -5
COCCCn1c(=NC(=O)c2ccccc2)c(C#N)cc2c(=O)n3cccc(C)c3nc21 | / | -9 | -0.25 | 0 | 82* | -22 | Hck-Nef confirm=i
O=C(Cn1c(NCCO)nc2ccccc21)NCCc1ccccc1 | i | 1 | -0.26 | 0 | 1 | -10
COc1ccc(COc2cc(-c3cccc(OC)c3)nc3ccc(NC(=O)c4ccc(OC)cc4)cc23)cc1 | i | -11 | -0.22 | 16 | -3 | /
O=c1c(O)cccc2cc(O)c(O)c(O)c12 | / | -6 | -0.55 | -1 | 65* | -10 | Hck-Nef confirm=+
C/C(CC(=O)Nc1cccnc1)=N\NC(=O)C(=O)NC(C)C | / | 2 | 0.0018 | 2 | 10 | -15
CCOc1ccc(C(CC(=O)O)NS(=O)(=O)c2ccc(C)cc2)cc1OC (configuration not stated) | i | 1 | -0.25 | 1 | 8 | -1
O=C(CCCN1C(=O)c2cccnc2C1=O)N1CC(=O)N(CCc2ccccc2)C(=O)C1 | i | -2 | 0.078 | 0 | 3 | -15
COc1ccc2[nH]c(O)c(N=NC(=O)Cc3cccs3)c2c1 | / | -6 | -0.67 | 1 | 51* | / | Hck-Nef confirm=i
CCOC(=O)c1c(/N=C/N(C)C)sc(C=O)c1-c1ccccc1 | i | -1 | -0.57 | 2 | 98* | -12 | Hck-Nef confirm=i
O=C1c2nc3cc(-c4ccco4)[nH]n3c(=O)c2CN1C1CCCCC1 | / | -1 | -0.25 | 1 | 15 | -17
COc1cc(/C=C2\SC(=S)N(C(C(=O)O)c3ccccc3)C2=O)ccc1O (configuration not stated) | / | -1 | 0.27 | 0 | 10 | -4
CC1(C)Cc2c(C#N)c(NCC3CCCO3)nc(-c3ccco3)c2CO1 (configuration not stated) | i | 1 | -1.5 | 0 | 56* | -10 | Hck-Nef confirm=i
SMILES | Autophagy HCS | TNF death inh | Dynein transport | zVAD death inh | Hck Nef HTS | MDM2 E3 inh | others
Cc1cc2nc(C3CCN(CC4COc5ccccc5O4)CC3)[nH]c2cc1C (configuration not stated) | i | 4 | -0.48 | 0 | 0 | -10
Cc1nnc(SCC(=O)NC23CC4CC(CC(C4)C2)C3)s1 | i | 1 | 0.16 | 1 | 1 | -7
COc1ccc2oc(/C=C/N(C)C)c(C(=O)c3ccc(Cl)cc3)c2c1 | i | -14 | -0.33 | 0 | 98* | -9 | Hck-Nef confirm=i
Cn1c(=O)[nH]c(=O)c2c1nc(N/N=C/C(Br)=C/c1ccccc1)n2CCO | / | -25 | -0.7 | -1 | 60* | 2 | Hck-Nef confirm=+
CCN(CC(=O)NCc1ccccc1Cl)CC(=O)Nc1c(F)cccc1F | / | 1 | -0.028 | 0 | 13 | -16
CC(C)(C)SCCNC(=O)c1ccccc1 | i | 1 | 0.38 | 0 | 54* | -14 | Hck-Nef confirm=i
Cc1ccc(NC(=O)CSc2nc3ccccc3c(=O)n2CCCC(=O)N2CCCC2)cc1 | i | -3 | 0.81 | 1 | 1 | 0
CC(=O)Nc1ccc(-c2csc(NC(=O)C3CC(=O)N(c4ccc5c(c4)OCCO5)C3)n2)cc1 (configuration not stated) | / | -4 | 0.16 | 0 | 51* | / | Hck-Nef confirm=i
Cc1c(NC(=S)NC(NC(=O)C(C)(C)C)C(Cl)(Cl)Cl)c(=O)n(-c2ccccc2)n1C (configuration not stated) | i | 1 | 0.6 | 1 | 1 | -8
CCc1nnc(NS(=O)(=O)c2ccc(NC(=S)NC(=O)/C=C/c3ccc(C(C)C)cc3)cc2)s1 | i | -2 | -0.82 | 1 | 65* | -9 | Hck-Nef confirm=+
O=C(c1n[nH]c(=O)c2ccccc12)N1CCN(C2c3ccccc3-c3ccccc32)CC1 | i | -11 | -0.52 | 0 | 1 | -23
Cc1cc(C)c(C#N)c(SC(C(=O)NC(C)(C)C)c2ccccc2)n1 (configuration not stated) | / | -3 | 0.85 | 0 | 2 | -12
Nc1nnnn1/N=C/c1cc(Cl)cc(Cl)c1OCc1ccc(Cl)cc1Cl | + | -1 | -0.55 | 0 | 6 | -7
CCOc1cc(/C=C2\N=C(SCC)SC2=O)cc([N+](=O)[O-])c1OC(C)=O | i | -1 | -0.63 | 3 | 95* | 0 | Hck-Nef confirm=+
Cc1cc(C)c2oc(C(=O)Nc3ccc(S(=O)(=O)Nc4nccs4)cc3)cc(=O)c2c1 | / | -1 | 0.12 | 0 | 51* | / | Hck-Nef confirm=i
Cc1cccc(Cc2nnc(CCC(=O)NCc3ccncc3C)o2)c1 | i | 2 | 0.52 | -1 | 18 | -10
Cc1cc2nc(-c3ccc(SCc4ccc(C(=O)O)cc4)nc3)[nH]c2cc1C | i | 3 | -0.3 | 3 | 74* | -14 | Hck-Nef confirm=+
